In ChEMBL document CHEMBL2396535, “Synthesis and biological evaluation of 18F-labled 2-phenylindole derivatives as PET imaging probes for β-amyloid plaques” (Bioorg Med Chem, 2013):

Tests used:
[1] = molecular target: Amyloid-beta precursor protein (Homo sapiens, UniProt P05067); assay: Displacement of [125I]IMPY from amyloid beta (1 to 42) (unknown origin) after 3 hrs by gamma counting analysis
In short: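 Test compound ranged over 10^-4 to 10^-8.5 in ethanol, in 0.05% BSA, 1 mL total. Incubation was 3 h at room temperature, then GF/B filtration and gamma counting. IC50 came from three independent experiments, and Ki was derived by Cheng–Prusoff.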

[2] = Ratio of drug level in brain to blood in ICR mouse after 2 mins; type: ADME, tissue-based; settings: brain and blood, read-out: BBR
In short: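 Male ICR mice (5 weeks) received the ¹⁸F tracer (740–1110 kBq/mL) in saline with 10% EtOH by tail-vein injection. Five mice per time point were sacrificed at 2, 10, 30 and 60 min. Organs were removed, weighed and gamma-counted, and expressed as %ID/g. The ratio is brain %ID/g over blood %ID/g at 2 min.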

Brain = assay: Ratio of drug level in brain after 2 mins to drug level in brain after 60 mins in ICR mouse; type: ADME, tissue-based; settings: in vivo
In short: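 Male normal ICR mice (5 weeks old), n = 5 per time point, received a tail-vein injection of [18F] tracer (740–1110 kBq/mL) in saline containing 10% EtOH. Mice were sacrificed at 2, 10, 30 and 60 min. Organs were removed, weighed and gamma-counted, and data were expressed as %ID/g.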

Chain of Amyloid-beta precursor protein (P05067 whole entry): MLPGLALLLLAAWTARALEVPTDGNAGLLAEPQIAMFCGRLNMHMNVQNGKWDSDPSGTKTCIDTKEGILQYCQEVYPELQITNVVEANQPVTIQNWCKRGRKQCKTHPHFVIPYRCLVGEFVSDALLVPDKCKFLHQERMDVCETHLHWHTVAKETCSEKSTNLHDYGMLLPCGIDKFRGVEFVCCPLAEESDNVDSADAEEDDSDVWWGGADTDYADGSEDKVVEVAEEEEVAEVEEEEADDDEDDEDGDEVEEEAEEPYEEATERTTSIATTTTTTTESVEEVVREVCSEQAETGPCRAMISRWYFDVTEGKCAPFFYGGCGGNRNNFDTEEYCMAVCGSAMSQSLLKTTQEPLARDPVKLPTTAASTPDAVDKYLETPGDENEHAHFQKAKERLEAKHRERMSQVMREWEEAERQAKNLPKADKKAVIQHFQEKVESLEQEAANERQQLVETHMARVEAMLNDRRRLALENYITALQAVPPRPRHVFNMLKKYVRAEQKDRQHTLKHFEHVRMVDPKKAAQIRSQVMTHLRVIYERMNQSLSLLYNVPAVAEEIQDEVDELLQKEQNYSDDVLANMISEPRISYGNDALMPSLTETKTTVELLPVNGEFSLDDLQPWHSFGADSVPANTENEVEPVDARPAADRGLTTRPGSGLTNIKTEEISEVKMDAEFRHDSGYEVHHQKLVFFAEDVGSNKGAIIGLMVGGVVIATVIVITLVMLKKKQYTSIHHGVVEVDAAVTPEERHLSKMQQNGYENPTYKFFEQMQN

| Compound | Ki [1] | Kp at 2 min [2] | Ratio (Brain) |
| --- | --- | --- | --- |
| CN(CCCF)c1ccc(-c2cc3ccccc3n2C)cc1 | 79.7 nM | – | – |
| OCCOc1ccc(-c2cc3cc([125I])ccc3[nH]2)cc1 | – | 0.52 | 1.17 |
| Cn1c(-c2ccc(NCCCF)cc2)cc2ccccc21 | 1100 nM | – | – |
